Source: ChEMBL document CHEMBL4513216, “Probing the Open Global Health Chemical Diversity Library for Multistage-Active Starting Points for Next-Generation Antimalarials” (ACS Infect Dis, 2020)

Test: Toxicity liver stage against HepG2, at 10uM
Type: cell-based
Parameters: test concentration 10 uM, cell line HepG2-A16-CD81EGFP
Details: human, HepG2-A16-CD81EGFP cells; read-out: INHIBITION
In short: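 Uninfected HepG2-A16-CD81EGFP cells, 3 × 10^3 per well, 1536-well, plated on prespotted compound at 10 μM final, parasite-free screening media added to match infected plates; puromycin 10 μM positive, DMSO 0.5% negative; run in parallel with 48 h PbLuc assay at 37 °C, 5% CO2; viability by CellTiter-Glo luminescence, normalized to controls.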

SMILES: COc1cccc(S(=O)(=O)NC(=O)CC2CCCC2)c1
- cytotoxicity at 10 µM: 3.13%

SMILES: O=C1CCCN1CC1CCCCN1C(=O)Nc1cccnc1 (centres undefined)
- cytotoxicity at 10 µM: -0.123%

SMILES: CCc1nnc2n1CCN(CC(O)CN1CCC(C)CC1)C2 (centres undefined)
- cytotoxicity at 10 µM: -7.37%

SMILES: CC(=O)c1c(F)cccc1NCC(O)C(C)(C)C (centres undefined)
- cytotoxicity at 10 µM: 18.7%

SMILES: O=S1(=O)CCN2C(=N1)Oc1ccc(Cl)cc12
- cytotoxicity at 10 µM: 13.7%

SMILES: Cc1ccccc1C1(CNC(=O)c2ccc(S(C)(=O)=O)cc2)CC1
- cytotoxicity at 10 µM: -7.16%

SMILES: CCOc1ccc(C#N)cc1NC(=O)N1CCOC(C(N)=O)C1 (centres undefined)
- cytotoxicity at 10 µM: 12.9%

SMILES: COC1CCCN(C(=O)c2sc(CC(C)C)nc2C)C1 (centres undefined)
- cytotoxicity at 10 µM: 10.9%

SMILES: CCN1CC2(CC1=O)CN(C(=O)NC(C)C)CCN(C(=O)C(C)C)C2 (centres undefined)
- cytotoxicity at 10 µM: 0.508%

SMILES: CCC(C)(C)C(=O)N1C[C@@H]2C[C@@H](c3nnc(C)[nH]3)O[C@@H]2C1
- cytotoxicity at 10 µM: 4.79%

SMILES: Cc1ccc2c(n1)N(Cc1cccnc1)CCN(Cc1cnn(C)c1)C2
- cytotoxicity at 10 µM: 9.12%

SMILES: CNC(=O)[C@@H]1C[C@@H]2CCN(Cc3ccoc3)C[C@H]2O1
- cytotoxicity at 10 µM: -108%

SMILES: O=C(c1cscn1)N1CC[C@H]2C[C@H](c3nnc(C4CC4)o3)O[C@@H]2C1
- cytotoxicity at 10 µM: -111%

SMILES: O=C(c1ccco1)N1CC[C@@H]2[C@H]1CCC(=O)N2c1ccccc1
- cytotoxicity at 10 µM: -110%

SMILES: COc1ccc(C2(C(=O)N3CC[C@@]4(O)CCNC[C@H]4C3)CCCC2)cc1
- cytotoxicity at 10 µM: 6.03%

SMILES: CCc1nc(C)c(CN2CCN(c3ncnc4scc(C)c34)CC2)[nH]1
- cytotoxicity at 10 µM: 16.4%

SMILES: Cc1cc2cc(NC(=O)Cn3ncc(N4CCCC4)cc3=O)ccc2o1
- cytotoxicity at 10 µM: -0.273%

SMILES: CCCn1cnnc1CNC(=O)C1COc2cc(OC)ccc2C1 (centres undefined)
- cytotoxicity at 10 µM: 3.21%

SMILES: CCc1nnc(CN(CC)C(=O)C(C)n2ccnc2C(C)C)o1 (centres undefined)
- cytotoxicity at 10 µM: 6.23%

SMILES: Cc1nc(C(C)C)sc1CNC(=O)CCCN1CCCCC1
- cytotoxicity at 10 µM: -13.8%

SMILES: O=C(O)C1(Oc2ccccc2F)CCN(C/C=C/c2ccco2)CC1
- cytotoxicity at 10 µM: -6.49%

SMILES: Clc1ccccc1OC1CCN(CC2CCOC2)CC1 (centres undefined)
- cytotoxicity at 10 µM: -9.85%

SMILES: CCOCC(=O)NC(C)c1cc(C)ccc1C (centres undefined)
- cytotoxicity at 10 µM: 5.6%

SMILES: O=C(NCCN1CCOC1=O)c1cc(-c2ccccc2)on1
- cytotoxicity at 10 µM: 12.3%

SMILES: CCCc1cc(N2CCC(NCCc3ccc(O)cc3)CC2)nc(C)n1
- cytotoxicity at 10 µM: -6%

SMILES: Cn1cc(CN2CCCC(CCc3c(F)cccc3F)C2)cn1 (centres undefined)
- cytotoxicity at 10 µM: -7.55%

SMILES: NC(=O)c1cc2c(nc1-c1ccoc1)CCC2
- cytotoxicity at 10 µM: 0.562%

SMILES: Cc1n[nH]c(C)c1Sc1ccccc1NC(=O)N1CCOCC1
- cytotoxicity at 10 µM: 4.63%

SMILES: CC(C)[C@@H]1CN(S(=O)(=O)c2cccc(C(=O)O)c2)C[C@H]1N(C)C
- cytotoxicity at 10 µM: -39.1%

SMILES: O=C(c1cc(COc2ccc3c(c2)OCO3)[nH]n1)N1CCCCO1
- cytotoxicity at 10 µM: -2.47%

SMILES: Cc1cnc(N2CC[C@@]3(O)CCCC[C@H]3C2)nc1-c1ccnn1C
- cytotoxicity at 10 µM: 0.276%

SMILES: COc1ccnc(N2CCC3(CCCN(CC4CC4)C3=O)C2)n1 (centres undefined)
- cytotoxicity at 10 µM: 1.13%

SMILES: Cc1nc(C)n(CC2CN(CC(=O)NC3CCCC3)CCO2)n1 (centres undefined)
- cytotoxicity at 10 µM: -4.83%

SMILES: Cc1nc(C)n(CC2CCCCN2Cc2cnc(C)s2)n1 (centres undefined)
- cytotoxicity at 10 µM: -2.66%

SMILES: Cc1cnn(C2CCCN(C(=O)c3ccc(-n4cccn4)nc3)C2)c1 (centres undefined)
- cytotoxicity at 10 µM: -6.12%

SMILES: COc1c(CNC2CCN(c3ncccn3)CC2)c(C)nn1C
- cytotoxicity at 10 µM: -1.66%

SMILES: O=C(CCOc1ccc(F)cc1)N1CCCC1Cn1cccn1 (centres undefined)
- cytotoxicity at 10 µM: -2.7%

SMILES: c1cnnc(N2CCCC2CNCc2nc(-c3ccco3)no2)c1 (centres undefined)
- cytotoxicity at 10 µM: -10.2%

SMILES: COC(=O)c1cc(C(=O)N2CCN(C)CC2)n(-c2ccccc2)n1
- cytotoxicity at 10 µM: -13.2%

SMILES: CC(NC(=O)CSCC(=O)Nc1ccccc1)c1ccccc1 (centres undefined)
- cytotoxicity at 10 µM: -6.17%

SMILES: Cc1nc(CN2CCN(C(=O)c3ccn(C)c(=O)c3)CC2)cs1
- cytotoxicity at 10 µM: 1.73%

SMILES: Cc1cn2c(n1)CCC(NC(=O)c1nc(C)ncc1Cl)C2 (centres undefined)
- cytotoxicity at 10 µM: -3.13%

SMILES: OCC1CCCN1c1cc(N2CCc3ccccc3C2)ncn1 (centres undefined)
- cytotoxicity at 10 µM: 2.53%

SMILES: Cn1cc(CN2CC[C@H]3O[C@H](C(=O)Nc4cnccn4)CC[C@H]32)cn1
- cytotoxicity at 10 µM: -135%

SMILES: Cc1ccc(C(=O)N2CCC3(CC2)CC(c2ccccc2)C(=O)N3)cn1 (centres undefined)
- cytotoxicity at 10 µM: -7.42%

SMILES: CN1CCC2(CCN(c3ncc(F)cn3)CC2)C1=O
- cytotoxicity at 10 µM: 0.411%

SMILES: Cc1occc1C(=O)N1CCC2(CC1)CN(Cc1nccs1)CCO2
- cytotoxicity at 10 µM: 5.22%

SMILES: COCCN1C[C@@H]2[C@@H](OC)CCN(Cc3ccsc3)[C@@H]2C1
- cytotoxicity at 10 µM: 2.78%

SMILES: CN1CC(=O)N(c2cnn(C)c2)CC12CCN(CC1CC1)C2 (centres undefined)
- cytotoxicity at 10 µM: 7.6%

SMILES: CCCS(=O)(=O)N1C[C@@H](Oc2ncccc2F)[C@H]2OCCC[C@H]21
- cytotoxicity at 10 µM: 2.95%

SMILES: CCOCc1nnc2n1CCN(Cc1c(C)noc1C)CC2
- cytotoxicity at 10 µM: -95.3%

SMILES: CC(C)C(=O)N1CCCC2(C1)CN(c1nncs1)CCO2 (centres undefined)
- cytotoxicity at 10 µM: -104%

SMILES: O=C(NC[C@]12COC[C@H]1CN(CC1CCOCC1)C2)c1ccccc1
- cytotoxicity at 10 µM: -5.15%

SMILES: CSc1ncccc1C(=O)N1C[C@@H]2CC[C@H]1CN(C(=O)N(C)C)C2
- cytotoxicity at 10 µM: 1.71%
